Experimental data of several laboratories.

COCCOc1cc(CC2CCN(CCc3ccc4c(c3)C(=O)CCO4)CC2)ccc1Br.O=S(=O)(O)c1ccccc1 — bioavailability (male rat; plasma; oral; 10 mg/kg): 7.3%
CNC(=O)c1cccc(-c2ccc([C@@H](O)[C@H]3O[C@H](CO)[C@@H](O)[C@H](O)[C@@H]3O)c(C)c2)c1 — bioavailability (male Sprague-Dawley rat; plasma; oral; 10 mg/kg; single dose): 1.95%
N#Cc1ccc(-c2ccc(C[C@@H](C#N)NC(=O)C3(N)CCOCC3)cc2)cc1 — bioavailability (Sprague-Dawley rat; plasma; oral; 3 mg/kg): 92%
CCc1cc(OC)c2nccc(N3CCc4c(cc(Cn5ccnc5)cc4-c4cn(C)nc4C(F)(F)F)C3=O)c2c1 — bioavailability (male Sprague-Dawley rat; plasma; oral; 50 mg/kg): 65%
CN1CCC(COc2cnc(-c3cccc(Cn4nc(-c5cccc(C#N)c5)ccc4=O)c3)nc2)CC1 — bioavailability (male Sprague-Dawley rat; plasma; oral; 20 mg/kg): 56%
CC(C)(O)[C@H]1CC[C@H](Nc2ccc3ncc(-c4cccc(C(F)(F)F)c4)n3n2)CC1 — bioavailability (female Sprague-Dawley rat; plasma; oral; 40 mg/kg): 39%
Oc1c(-n2ccnn2)cnn1-c1cc(N2CCOCC2)ncn1 — bioavailability (male rat; plasma; oral; 5 mg/kg): 34%
O=C(Nc1cc(F)c(F)c(F)c1)c1ccc(F)c(S(=O)(=O)NCc2cccc(B(O)O)c2)c1 — bioavailability (male Sprague-Dawley rat; plasma; oral; 20 mg/kg): 2.85%
Oc1c(-c2cccnc2)cnn1-c1ccccn1 — bioavailability (rat; plasma; oral; 30 mg/kg): 35%
CCOC(=O)[C@@]12C[C@@H]1[C@@H](n1ccc3c(NC)nc(C#Cc4ccc(Cl)s4)nc31)[C@H](O)[C@@H]2O — bioavailability (male Sprague-Dawley rat; plasma; oral; 5 mg/kg): 92%
CC[C@H](C)[C@H](NC(=O)[C@H](Cc1ccccc1)NC(=O)[C@H](CCC(=O)O)NC(=O)[C@H](CCCNC(=N)N)NC(=O)[C@H](C)NC(=O)[C@H](C)NC(=O)[C@H](CCC(N)=O)NC(=O)[C@H](CCC(=O)O)NC(=O)[C@H](CCC(=O)O)NC(=O)[C@H](CC(C)C)NC(=O)[C@H](Cc1ccc(O)cc1)NC(=O)[C@H](CO)NC(=O)[C@H](CO)NC(=O)[C@@H](NC(=O)[C@H](CC(=O)O)NC(=O)[C@H](CO)NC(=O)[C@@H](NC(=O)[C@H](Cc1ccccc1)NC(=O)[C@@H](NC(=O)CNC(=O)[C@H](CCC(=O)O)NC(=O)[C@H](C)NC(=O)CCc1c[nH]cn1)[C@@H](C)O)[C@@H](C)O)C(C)C)C(=O)N[C@@H](C)C(=O)N[C@@H](Cc1c[nH]c2ccccc12)C(=O)N[C@@H](CC(C)C)C(=O)N[C@H](C(=O)N[C@@H](CCCNC(=N)N)C(=O)NCC(=O)N[C@@H](CCCNC(=N)N)C(=O)N[C@@H](CCCCNC(=O)COCCOCCNC(=O)COCCOCCNC(=O)CC[C@H](NC(=O)CCCCCCCCCCCCCCCCC(=O)O)C(=O)O)C(=O)O)C(C)C — bioavailability (rat; plasma; subcutaneous; 20 nmol/kg): 38.7%
Cn1cc(-c2cc(N3CCCCS3(=O)=O)ccc2Oc2ccc(F)cc2F)c2c(F)c[nH]c2c1=O — bioavailability (Sprague-Dawley rat; plasma; oral; 3 mg/kg): 20 to 30%
COCCOC(=O)C1=C(C)NC(C)=C(C(=O)OC(C)C)C1c1cccc([N+](=O)[O-])c1 (stereo not shown) — bioavailability (male Sprague-Dawley rat; plasma; oral; 12 mg/kg): 21.9%
COc1nc2[nH]c(C(F)(F)F)nc2nc1Nc1ccc(OC(F)(F)F)cc1F — bioavailability (Sprague-Dawley rat; serum; oral; 5 mg/kg): 100%
COc1ccc2c(Cc3ccccc3F)c3n(c(=O)c2c1OC)CCc1cc2c(cc1-3)OCO2 — bioavailability (rat; plasma; oral; 5 mg/kg): 15%
N#Cc1ccc(Nc2nc(N)cc(Oc3c(F)cc(-c4ccc(C#N)cc4)cc3F)n2)cc1 — bioavailability (Sprague-Dawley rat; plasma; oral; 5 mg/kg): 6.51%
